Screening data from PubChem BioAssay.
Most compounds without a hit are left out; they make up all but 2.6% or so of the library.
Ecoli rRNA inh: selective bacterial rRNA inhibition in E. coli | GFP signal change (wild-type ribosome), % (test concentration not listed) | E. coli WT GFP vs humanized-ribosome RFP mutants, fluorescence, 24 h; active compounds read low; DMSO median 0, no signal -100 | 1.6% of 350,000 active | AID 720706;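 active = significant combined selectivity score with lowered wild-type GFP, culture density cut under 30%, mutant RFP and density less affected; inactive = any of these conditions unmet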
miR-122 sensor: blocks miR-122 activity in Huh7 sensor cells. Huh7 miR-122 Renilla luciferase sensor, 48 h; neutral wells = 0, positive control = 100. activation (reporter increase), % at 12.5 µM. 0.3% of 340,000 active;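 active = mean replicate activation score at least 90 and every replicate individually at or above 90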;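 also: higher luciferase means less miR-122 activity so hits act as miR-122 inhibitors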
HIV Env fusion: HIV envelope-mediated fusion inhibition | inhibition, % at 12.3 µM | HeLa-JRFL Env/CEM21 cell fusion, luciferase | 1.1% of 360,000 active;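 active = mean replicate inhibition score of at least 50 and every replicate individually at or above 50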;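 also: 0% = plate neutral controls and 100% = maraviroc near 300 nM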
FN deposit inh: fibronectin deposition inhibition. AH1F fibroblasts, Alexa488-fibronectin deposition fluorescence, overnight. inhibition, % at 12.6 µM. 0.086% of 350,000 active;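 active = mean inhibition across replicates of 30% or more, regardless of how many single replicates reach that level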;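 also: positive control wells lacked labelled fibronectin entirely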
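test system = AH1F fibroblasts assembling fluorescent fibronectin matrix | quantity = 10000 AH1F cells per well | buffer or medium = DMEM plus 2% serum, read in PBS | doses = single dose, pinned | incubation = 1 h cell attachment, overnight exposure to compound and label | detection = fluorescence at 485 nm excitation, 525 nm emission | read-out basis = inhibition from reduced deposited-fibronectin fluorescence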
Vif inh: HIV Vif inhibition | 0.35% of 340,000 active | HEK293T cells, Vif self-association by quenched fluorescence, imaging, 24 h | inhibition, % at 7.49 µM; in the data active = inhibition above about 50%, passing the limit was not always enough
S100A4 MyoIIA: inhibitors of human S100A4 binding to myosin IIA peptide | P26447 | S100A4/TAMRA-MyoIIA peptide fluorescence polarization | inhibition, % at 10.7 µM | 0.14% of 360,000 active;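 active = mean inhibition of at least 70% across replicates, with every replicate also reaching that level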
Target sequence (P26447 whole entry, looked up): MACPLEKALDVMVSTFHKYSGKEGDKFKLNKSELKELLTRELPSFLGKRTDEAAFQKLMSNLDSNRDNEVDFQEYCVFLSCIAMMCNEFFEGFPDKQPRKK
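Test system – S100A4 monomer (human) · Compound – single-point compound testing · Schedule – 5 min incubation before reading · Probe or stimulus – TAMRA-labelled myosin IIA heavy-chain peptide probe, 5 nM · Benchmarks – neutral control DMSO, positive control TFP · Medium – Calcium-containing HEPES buffer, pH 7.2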
* marks the source's active call; other numbers are inactive results; ! = not confirmed by another sample; [ ] = dose if it differs, or a comment.

How did Cn1cc(/C=N/NC(=O)c2ccccc2O)c2ccccc21 do in these assays?
Ecoli rRNA inh: -13.2; miR-122 sensor: -4.7; HIV Env fusion: -20.0; FN deposit inh: -2.3; Vif inh: -2.8; S100A4 MyoIIA: -1.9

What do the screens show for `O=C(C[C@H]1C[C@H]2c3cc(NC(=O)Cc4ccncc4)ccc3O[C@H]2[C@H](CO)O1)NCc1ccccn1`?
Ecoli rRNA inh: 1.7; miR-122 sensor: 0.0[16.7 µM]; HIV Env fusion: 4.3[16.7 µM]; S100A4 MyoIIA: 96.3*

How did Cc1c(C(=O)NCCSCc2ccc(F)cc2)cnn1-c1ccc(Cl)cc1 do in these assays?
Ecoli rRNA inh: -38.0*; miR-122 sensor: -10.8; HIV Env fusion: 13.5; FN deposit inh: -11.9; Vif inh: -8.6; S100A4 MyoIIA: 1.9

How did NC(=O)N/N=C(/CCCCCC/C(=N\NC(N)=O)c1ccccc1)c1ccccc1 do in these assays?
Ecoli rRNA inh: -26.2*; miR-122 sensor: -9.5; HIV Env fusion: -22.1; FN deposit inh: 3.1; Vif inh: -8.2; S100A4 MyoIIA: -2.4

How did Cc1ccc(Cl)cc1N1CCN(C(=O)Cc2c(C(=O)O)[nH]c3ccccc23)CC1 do in these assays?
Ecoli rRNA inh: -30.4*; miR-122 sensor: 9.9; S100A4 MyoIIA: -0.4

Results for O=C(Nc1ccc(Cl)c(Cl)c1)N[C@@H]1CC[C@@H](CCn2cc(C3CCCCC3)nn2)O[C@@H]1CO ?
Ecoli rRNA inh: -7.9; HIV Env fusion: 67.3*![16.7 µM]; FN deposit inh: -1.0; S100A4 MyoIIA: -1.5

What do the screens show for `C[C@H]1CN([C@@H](C)CO)C(=O)Cc2cc(NC(=O)Nc3ccc(C(F)(F)F)cc3)ccc2O[C@H]1CN(C)Cc1ccc(C(F)(F)F)cc1`?
Ecoli rRNA inh: 4.8; miR-122 sensor: -0.5[16.7 µM]; HIV Env fusion: -2.0[16.7 µM]; S100A4 MyoIIA: -3.5

What do the screens show for `CNC(=S)N(CCc1c(C)[nH]c2ccc(F)cc12)Cc1ccco1`?
Ecoli rRNA inh: -17.5; miR-122 sensor: 10.3; HIV Env fusion: 3.5; FN deposit inh: -7.5; Vif inh: 3.2; S100A4 MyoIIA: -1.1

Results for C[C@H](CO)N1C[C@H](C)[C@H](CN(C)C(=O)NC2CCCCC2)Oc2ccc(NC(=O)Nc3cccc4ccccc34)cc2CC1=O ?
Ecoli rRNA inh: -2.9; miR-122 sensor: 13.0[16.7 µM]; HIV Env fusion: -4.5[16.7 µM]; S100A4 MyoIIA: -4.9

How did C[C@@H]1CN([C@H](C)CO)S(=O)(=O)c2ccc(-c3cccnc3)cc2O[C@@H]1CN(C)C do in these assays?
Ecoli rRNA inh: -0.3; miR-122 sensor: -6.4[16.7 µM]; HIV Env fusion: 6.1[16.7 µM]; FN deposit inh: 6.0; S100A4 MyoIIA: -31.7

How did Cc1ccc(NC(=O)COC(=O)c2nn(-c3ccc(Cl)cc3)cc2O)cc1 do in these assays?
Ecoli rRNA inh: -10.2; miR-122 sensor: 4.9; HIV Env fusion: -40.7; FN deposit inh: -11.3; Vif inh: -15.4; S100A4 MyoIIA: -11.7

How did CN(C)C(CNC(=O)CCc1nc2cc(Cl)ccc2n(Cc2ccccc2)c1=O)c1ccccc1 (stereo unspecified) do in these assays?
Ecoli rRNA inh: -13.1; miR-122 sensor: -6.9; FN deposit inh: -3.5; Vif inh: 5.1; S100A4 MyoIIA: 190.2*

What do the screens show for `O=C(C[C@@H]1C=C[C@H](NC(=O)Cc2cccnc2)[C@@H](CO)O1)Nc1ccc(-c2ccccc2)cc1`?
Ecoli rRNA inh: -3.4; FN deposit inh: -9.7; S100A4 MyoIIA: 6.5

Results for CSCc1ccc(C(=O)OCc2nc3ccccc3s2)o1 ?
Ecoli rRNA inh: -15.5*; miR-122 sensor: 22.8; FN deposit inh: 0.1; Vif inh: 5.3; S100A4 MyoIIA: -6.7

What do the screens show for `CN(c1ccccc1)S(=O)(=O)c1cccc(C(=O)OCC(=O)NCc2ccco2)c1`?
Ecoli rRNA inh: -24.1*; miR-122 sensor: -2.5; HIV Env fusion: -0.8; FN deposit inh: 0.5; Vif inh: -3.5; S100A4 MyoIIA: -0.1

Results for CC(C)(C)c1ccc(CC(=O)N2CCC2(C)C(=O)NS(=O)(=O)c2cccc(Cl)c2)cc1 (stereo unspecified) ?
Ecoli rRNA inh: -33.0*; miR-122 sensor: -2.3; HIV Env fusion: -6.3; FN deposit inh: 0.3; Vif inh: 13.9; S100A4 MyoIIA: 3.5

What do the screens show for `Cc1oc(-c2ccc(-c3ccccc3)cc2)nc1CN(C)C1CCOC1` (stereo unspecified)?
Ecoli rRNA inh: -23.0*; miR-122 sensor: -2.0; HIV Env fusion: -62.2; FN deposit inh: 8.8; Vif inh: -4.6; S100A4 MyoIIA: -2.0

Results for CCCN(C)C[C@@H]1Oc2ncc(-c3cccnc3)cc2C(=O)N([C@H](C)CO)C[C@H]1C ?
Ecoli rRNA inh: -1.2; miR-122 sensor: 0.7[16.7 µM]; HIV Env fusion: -16.2[16.7 µM]; FN deposit inh: -2.7; S100A4 MyoIIA: -6.7

Results for CCC(=O)Nc1ccc(-c2nnc(SCc3ccc(C(=O)Nc4nccs4)cc3)n2CC)cc1 ?
Vif inh: 67.3*

How did O=C(CCNS(=O)(=O)c1cccc2nsnc12)NC1CCCc2ccccc21 (stereo unspecified) do in these assays?
miR-122 sensor: 0.0; HIV Env fusion: -43.3; FN deposit inh: 1.4; Vif inh: 1.2

What do the screens show for `S=c1[nH]nc(-c2ccc3ccccc3n2)n1-c1ccc2c(c1)OCCO2`?
Ecoli rRNA inh: -32.7*; HIV Env fusion: -73.2; FN deposit inh: -9.8; Vif inh: 6.9; S100A4 MyoIIA: -7.8

How did COn1c(SCC(N)=O)nc2ccccc2c1=O do in these assays?
miR-122 sensor: 6.6; Vif inh: -1.7

What do the screens show for `C[C@H](CO)N1C[C@H](C)[C@@H](CN(C)C(=O)c2cnccn2)Oc2cc(C#CC3CC3)ccc2S1(=O)=O`?
Ecoli rRNA inh: -1.4; miR-122 sensor: 1.4[16.7 µM]; HIV Env fusion: -20.8[16.7 µM]; S100A4 MyoIIA: 7.3

Results for O=C(O)c1cccc([N+](=O)[O-])c1C(=O)Nc1cccc2ccccc12 ?
Ecoli rRNA inh: 0.5; miR-122 sensor: -2.0; HIV Env fusion: 8.2; FN deposit inh: 5.8; Vif inh: 10.6; S100A4 MyoIIA: -9.3

What do the screens show for `C[C@H]1CN([C@@H](C)CO)C(=O)Cc2cc(NC(=O)CCCN(C)C)ccc2O[C@H]1CN(C)S(=O)(=O)c1ccc(Cl)cc1`?
Ecoli rRNA inh: -0.6; miR-122 sensor: -9.5[16.7 µM]; S100A4 MyoIIA: 5.8

What do the screens show for `CNC(=O)C[C@H]1CC[C@H]2[C@@H](COc3ccc(NC(=O)CN(C)C)cc3C(=O)N2C)O1`?
Ecoli rRNA inh: 2.4; FN deposit inh: -10.7

How did COc1ccc(S(=O)(=O)N2CCCCC2)cc1NC(=O)CN(C)C1CCCCC1 do in these assays?
Ecoli rRNA inh: -12.3; miR-122 sensor: -7.9; HIV Env fusion: 24.3; FN deposit inh: 11.2; Vif inh: -0.6; S100A4 MyoIIA: 1.8

Results for O=C(NCc1cccnc1)C(=O)Nc1nc(C23CC4CC(CC(C4)C2)C3)cs1 ?
Ecoli rRNA inh: -26.6*; miR-122 sensor: -6.6; HIV Env fusion: 22.8; FN deposit inh: 8.5; Vif inh: -18.6; S100A4 MyoIIA: 2.1
